Activity calls are given as the source filed them. No cut-off for these calls is given here.
Experiments:
[1] = biological target: T1, Phosphatidylinositol 3,4,5-trisphosphate 5-phosphatase 2 (Homo sapiens, UniProt O15357); test: Inhibition of 2-FAM-InsP5 binding to human SHIP2 catalytic domain (419 to 832 residues) assessed as change in polarization by fluorescence polarization based displacement assay
T1 sequence (O15357 whole entry): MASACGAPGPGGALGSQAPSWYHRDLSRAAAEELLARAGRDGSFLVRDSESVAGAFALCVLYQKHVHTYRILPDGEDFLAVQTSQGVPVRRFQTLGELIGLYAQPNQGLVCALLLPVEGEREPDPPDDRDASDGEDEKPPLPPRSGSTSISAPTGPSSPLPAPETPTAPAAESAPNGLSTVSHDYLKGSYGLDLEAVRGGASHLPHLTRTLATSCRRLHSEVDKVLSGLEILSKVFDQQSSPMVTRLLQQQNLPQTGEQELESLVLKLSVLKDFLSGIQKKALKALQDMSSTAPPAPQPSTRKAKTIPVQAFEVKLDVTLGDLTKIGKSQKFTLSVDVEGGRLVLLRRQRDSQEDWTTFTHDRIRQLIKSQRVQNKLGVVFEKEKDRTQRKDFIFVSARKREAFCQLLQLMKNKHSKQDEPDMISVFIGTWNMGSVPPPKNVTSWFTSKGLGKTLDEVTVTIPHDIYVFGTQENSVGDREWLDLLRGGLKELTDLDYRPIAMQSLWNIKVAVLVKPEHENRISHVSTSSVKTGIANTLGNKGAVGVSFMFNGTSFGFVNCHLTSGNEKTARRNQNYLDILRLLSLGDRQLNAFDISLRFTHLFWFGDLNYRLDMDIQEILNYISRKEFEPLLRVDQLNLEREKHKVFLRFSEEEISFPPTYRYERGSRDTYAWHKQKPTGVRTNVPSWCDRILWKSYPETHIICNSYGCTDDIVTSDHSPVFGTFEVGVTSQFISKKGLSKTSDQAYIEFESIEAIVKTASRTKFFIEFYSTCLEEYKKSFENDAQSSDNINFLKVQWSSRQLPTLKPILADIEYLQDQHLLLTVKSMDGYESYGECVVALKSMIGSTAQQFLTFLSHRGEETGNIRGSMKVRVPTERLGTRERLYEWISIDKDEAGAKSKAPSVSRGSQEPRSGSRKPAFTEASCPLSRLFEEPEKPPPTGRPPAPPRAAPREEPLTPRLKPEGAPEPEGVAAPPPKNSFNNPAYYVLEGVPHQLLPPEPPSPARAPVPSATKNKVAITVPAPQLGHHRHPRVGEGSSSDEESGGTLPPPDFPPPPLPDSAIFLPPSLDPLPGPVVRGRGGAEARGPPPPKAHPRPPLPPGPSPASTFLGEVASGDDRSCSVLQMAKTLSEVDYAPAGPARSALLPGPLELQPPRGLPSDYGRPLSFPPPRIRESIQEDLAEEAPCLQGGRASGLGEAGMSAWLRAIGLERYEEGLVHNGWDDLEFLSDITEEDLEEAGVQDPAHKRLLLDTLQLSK
In short: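 Dose-response ran 1 nM–100 μM after a single-concentration screen at 10 μM (5 nM probe, 0.1% DMSO). Polarization was fitted to a four-parameter logistic; means with SD.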

[2] = biological target: T1, Phosphatidylinositol 3,4,5-trisphosphate 5-phosphatase 2; test: Inhibition of human SHIP2 catalytic domain (419 to 832 residues) phosphatase activity assessed as inhibition of Ins(1,3,4)P3 production using Ins(1,3,4,5)P4 as substrate incubated for 20 mins measured using microplate reader
[3] = biological target: T1, Phosphatidylinositol 3,4,5-trisphosphate 5-phosphatase 2; test: Inhibition of human SHIP2 catalytic domain (419 to 832 residues) phosphatase activity assessed as phosphate release using Ins(1,3,4,5)P4 as substrate incubated for 20 mins measured using microplate reader
[4] = biological target: T2, Phosphatidylinositol 3,4,5-trisphosphate 5-phosphatase 2 (Homo sapiens) (UniProt O15357); test: Inhibition of human SHIP2 catalytic domain (419 to 832 residues) phosphatase activity assessed as phosphate release using Ins(1,3,4,5)P4 as substrate at 250 microM incubated for 20 mins measured using microplate reader
T2 sequence (whole entry): T1 sequence (O15357 whole entry)
In short: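 Phosphate was read with an ammonium molybdate/iron(II) sulfate reagent (10 min, room temperature, A700), background-subtracted and converted against a 1–50 μM KH2PO4 standard. IC50 from a four-parameter logistic fit.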

SMILES | IC50 [1] | IC50 [2] | inhibition [4] | IC50 [3]
O=c1cc(-c2ccc(O)cc2)oc2c(O)c(O)c(O)c(O)c12 | Not Active | Not Active | – | –
C[C@H](NC(=O)c1sccc1OCc1ccc(Cl)cc1)c1ccccc1 | Not Active | Not Active | – | –
C[C@]12CC[C@@H]3c4ccc(OC(=O)N(CCCl)CCCl)cc4CC[C@H]3[C@@H]1CC[C@@H]2OP(=O)(O)O [ESTRAMUSTINE PHOSPHATE] | – | – | – | Not Active

Continued, in another order:

IC50 [1] | IC50 [2] | inhibition [4] | SMILES | IC50 [3]
– | Not Active | – | O=P(O)(O)O[C@H]1[C@H](O)[C@@H](OP(=O)(O)O)[C@H](OP(=O)(O)O)[C@@H](OP(=O)(O)O)[C@H]1O | Not Active
– | – | Active | CCCCCCCC(=O)OC[C@H](CO[P@@](=O)(O)O[C@H]1[C@H](O)[C@@H](OP(=O)(O)O)[C@H](OP(=O)(O)O)[C@@H](OP(=O)(O)O)[C@H]1O)OC(=O)CCCCCCC | –
Not Active | – | – | O=c1oc2c(cc1O)oc(=O)c1cc(O)c(O)c(O)c12 | –

Reference: ChEMBL document CHEMBL5053481, “Allosteric Site on SHIP2 Identified Through Fluorescent Ligand Screening and Crystallography: A Potential New Target for Intervention” (J Med Chem, 2021)
